{"data": "Assay results collected from several papers", "CDK18": "Cyclin-dependent kinase 18 (CDK18, Homo sapiens, UniProt Q07002)", "CDK18 with cyclin Y": "Cyclin-dependent kinase 18, with cyclin Y (CDK18, Homo sapiens, UniProt Q07002)"}
{"Compound": "C1=C/COCc2cc(ccc2OCCN2CCCC2)Nc2nccc(n2)-c2cccc(c2)COC/1", "target": "CDK18", "observed": "binding", "tested at": "0.1 µM", "measurement": "remaining binding", "result": "92%"}
{"Compound": "COc1ccc2oc(-c3ccc4nc(N)oc4c3)c/c(=N\\c3ccccc3NC(=O)CCN)c2c1", "target": "CDK18 with cyclin Y", "observed": "binding", "tested at": "1 µM", "measurement": "remaining binding", "result": "108%"}
{"Compound": "C=CC(=O)N1CCC[C@@H](n2nc(-c3ccc(Oc4ccccc4)cc3)c3c(N)ncnc32)C1", "target": "CDK18", "observed": "enzyme activity", "action": "inhibitor", "tested at": "1 µM", "measurement": "inhibition", "result": "3%"}
{"Compound": "CC(C)S(=O)(=O)c1ccc2nccc(Nc3ccc4sc(C5CCCC5)nc4c3)c2c1", "target": "CDK18 with cyclin Y", "observed": "enzyme activity", "action": "inhibitor", "tested at": "1 µM", "measurement": "activity vs control", "result": "104%"}
{"Compound": "Cc1ccc(NC(=O)c2ccnc(C(F)(F)F)c2)cc1-c1cc(OCCO)nc(N2CCOCC2)c1", "target": "CDK18", "observed": "binding", "tested at": "1 µM", "measurement": "remaining binding", "result": "100%"}
{"Compound": "CCCCC(=O)Nc1ccc(-c2ccc3ncn(CCC)c(=O)c3c2)cn1", "target": "CDK18", "observed": "binding", "method": "competition with immobilised ligand", "tested at": "0.5 µM", "measurement": "remaining binding", "result": "100%"}
{"Compound": "COc1ccc2[nH]c3c4[nH]c5ccc(OC)cc5c4c4c(c3c2c1)C(=O)NC4=O", "target": "CDK18", "observed": "binding", "tested at": "1 µM", "measurement": "remaining binding", "result": "80%"}
{"Compound": "C=CC(=O)N1CCC([C@@H]2CCNc3c(C(N)=O)c(-c4ccc(Oc5ccccc5)cc4)nn32)CC1", "target": "CDK18", "observed": "enzyme activity", "action": "inhibitor", "tested at": "1 µM", "measurement": "inhibition", "result": "9%"}
